# High-throughput results from PubChem.
# M1 ag = M1 muscarinic receptor agonists, primary screen, CHO-M1 cells, Fluo-4 calcium, agonist mode; hit rate 3% among 64,000; B-score at 10 µM; Fluo-4 calcium fluorescence; hits give high values; AID 626, 2007;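 active = fluorescence rise, raw or as B-score row- and column-corrected plate score, outside the 99.7% band of its plate's samples, either direction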
# HER2 expr 66K = inhibitors of Her2 protein expression, primary screen, SKBR-3 cells, AlphaScreen, 66K library | Receptor tyrosine-protein kinase erbB-2 (Homo sapiens), P04626 | SKBR-3 HER2 protein level, 18-24 h; hits give low values | HER2 level % of control, % at 10 µM | hit rate 0.69% among 65,000;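 active = HER2 level under 5% of the carrier-only control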;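 note: 100% = DMSO carrier and 0% = 500 nM PU-H71 HSP90 inhibitor; lower value means stronger loss of Her2 protein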
# Target sequence (P04626 whole entry, looked up): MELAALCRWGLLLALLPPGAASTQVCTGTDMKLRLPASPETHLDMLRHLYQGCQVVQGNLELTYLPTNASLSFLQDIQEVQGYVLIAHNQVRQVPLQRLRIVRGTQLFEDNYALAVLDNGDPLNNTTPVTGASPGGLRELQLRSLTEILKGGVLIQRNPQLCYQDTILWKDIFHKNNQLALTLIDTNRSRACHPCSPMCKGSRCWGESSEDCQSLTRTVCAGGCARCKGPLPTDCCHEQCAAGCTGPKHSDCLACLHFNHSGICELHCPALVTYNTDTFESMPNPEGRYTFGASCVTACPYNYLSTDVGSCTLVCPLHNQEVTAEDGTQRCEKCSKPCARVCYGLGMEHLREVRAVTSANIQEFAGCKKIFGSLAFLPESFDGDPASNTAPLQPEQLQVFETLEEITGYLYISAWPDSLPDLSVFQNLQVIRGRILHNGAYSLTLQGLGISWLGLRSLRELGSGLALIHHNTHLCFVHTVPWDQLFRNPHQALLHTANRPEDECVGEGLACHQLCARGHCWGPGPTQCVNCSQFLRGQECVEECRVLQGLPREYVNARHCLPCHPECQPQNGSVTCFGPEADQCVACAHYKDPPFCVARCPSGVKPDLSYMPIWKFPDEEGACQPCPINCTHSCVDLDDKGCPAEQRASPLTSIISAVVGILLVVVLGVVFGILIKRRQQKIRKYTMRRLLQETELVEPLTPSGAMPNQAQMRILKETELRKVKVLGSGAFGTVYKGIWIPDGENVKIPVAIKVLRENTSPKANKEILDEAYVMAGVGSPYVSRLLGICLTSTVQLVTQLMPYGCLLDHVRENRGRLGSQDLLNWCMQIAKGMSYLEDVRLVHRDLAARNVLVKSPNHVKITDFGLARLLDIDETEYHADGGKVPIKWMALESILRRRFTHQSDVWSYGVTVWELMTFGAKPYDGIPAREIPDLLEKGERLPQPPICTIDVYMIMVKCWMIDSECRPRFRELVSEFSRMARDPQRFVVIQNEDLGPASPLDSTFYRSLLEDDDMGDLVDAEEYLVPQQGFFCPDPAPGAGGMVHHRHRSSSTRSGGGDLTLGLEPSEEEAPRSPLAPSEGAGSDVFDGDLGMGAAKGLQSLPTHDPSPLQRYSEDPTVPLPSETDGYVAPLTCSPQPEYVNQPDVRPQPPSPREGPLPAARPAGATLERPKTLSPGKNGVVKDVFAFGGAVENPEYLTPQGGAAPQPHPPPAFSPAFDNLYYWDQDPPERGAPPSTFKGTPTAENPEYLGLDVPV
# BAP1 block = inhibitors of BAP1 deubiquitinase, primary screen, biochemical, Ub-AMC fluorescence, kinetic; hit rate 0.48% among 72,000; calls only at 20 µM; Ubiquitin carboxyl-terminal hydrolase BAP1 (Homo sapiens), Q92560; recombinant BAP1, Ub-AMC hydrolysis fluorescence kinetic; hits give low values;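 active = activity remaining at or below 50% of control, provided the compound also passes the data quality filters; inactive = the rest, including low values that fail the filters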;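 note: 100% = DMSO wells rate and 0% = substrate alone blank rate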
# JNK3 blocker = JNK3 kinase activity inhibitors, primary screen, biochemical, human, purified enzyme | HTS | inhibition, % at 8 µM | hit rate 0.61% among 60,000 | AID 746, 2007; in the data active = inhibition above about 17%;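 note: 0% = DMSO and 100% = reference inhibitor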
# M1 antagonist = antagonists of rat M1 muscarinic receptor; Muscarinic acetylcholine receptor M1 (Rattus norvegicus), P08482; CHO-M1 cells, Fluo-4 calcium, ACh EC80 antagonist mode; hits give low values; B-score at 10 µM; hit rate 3.4% among 64,000; AID 628, 2007;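 active = calcium fluorescence response, raw or row-and-column corrected B-score, differing from the plate sample mean either way at a set confidence level, mostly lower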
# HEK293 NFkB inh = inhibitors of PMA/ionomycin-induced NF-kB reporter, primary screen, antigen receptor NF-kB inhibitor project, cell-based, HEK-293 luciferase reporter, luminescence; HEK-293 NF-kB luciferase reporter; hit rate 0.21% among 62,000; inhibition, % at 3 µM; AID 465, 2006;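 active = inhibition above the mean of all tested compounds plus 3 SD, cut at about 40% in these data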;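 note: 0% = stimulated DMSO wells and 100% = 10 µM reference inhibitor 5653914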
#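 System: NF-kB luciferase reporter HEK-293 cells | Replication: Single test | Control set: DMSO vs reference inhibitor | Evaluation: % inhibition | Schedule: 1 h pretreatment, 16 h stimulation, 37 °C | Probe or stimulus: PMA with ionomycin | Compound dosing: One dose, 3 µM | Detection: Luciferase luminescence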
# M1 antag confirm = rat M1 muscarinic receptor antagonists, confirmation, CHO cells, Fluo-4 calcium, duplicate; shares compounds with M1 antagonist; ACh EC80 antagonism; hits give low values; calcium response (max-min fluorescence) at 10 µM; hit rate 43% among 1,700;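 active = calcium response below the same-plate mean of wells given acetylcholine alone at its 80%-effect dose, minus 3 SD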;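 note: raw fluorescence intensity difference in arbitrary instrument units and not normalized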
# mGluR4 antag = human mGluR4 response to M1 antagonist hits, M1 allosteric modulator project, cell-based, antagonist mode, secondary assay 1. shares compounds with M1 antagonist. CHO-mGluR4 calcium flux, Fluo-4 fluorescence, glutamate EC80; hits give low values. fluorescence response (max-min) at 10 µM. hit rate 0.9% among 1,700;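 active = fluorescence response below the plate's average for near-maximal glutamate wells, less 3 SD of those wells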;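 note: raw unnormalized fluorescence span taken in the window right after glutamate addition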
# The depositor's hits bear a star; i = inactive; . = no result shown. Only some compounds are listed: those with a hit (about 6.6% of all), similar ones and a draw of the others.
SMILES,M1 ag,HER2 expr 66K,BAP1 block,JNK3 blocker,M1 antagonist,HEK293 NFkB inh,M1 antag confirm,mGluR4 antag
COCCCNc1nc2c(c(=O)[nH]c(=O)n2C)n1CC(O)COc1ccccc1C (configuration not stated),-0.29,93,i,7,-3.6*,18,594,241
COc1ccc(C(=O)N=c2sc3cc(F)ccc3n2C)cc1OC,.,.,i,.,.,.,.,.
N#Cc1c(NC(=O)c2cc(-n3cnnc3)ccc2Cl)sc2c1CCCC2,-0.51,65,i,-1,-3.2*,6,630,229
Cc1noc(/C=C/N(C)C)c1S(=O)(=O)N1CCCC(C(=O)NC2CCCCC2)C1 (configuration not stated),-0.86,87,i,9,-2.3*,17,477,216
CCc1nc(SCc2ccc(C(=O)OC)o2)c2c(=O)n(C)c(=O)n(C)c2n1,-1,121,i,-3,-6.7*,16,280*,226
Cc1ccc(S(=O)(=O)Cn2nnnc2C(C(C)C)N2CCSCC2)cc1 (configuration not stated),0.74,109,i,2,-2.3*,9,646,240
CC(C)(C)NC(=O)CSc1nc(O)cc(=O)n1-c1ccccc1F,-0.73,83,.,.,-1.8,13,.,.
CCCCSc1nc2c(cnn2-c2ccc(F)cc2)c(=O)[nH]1,0.039,85,i,3,-2.9*,4,643,155
COC(=O)c1cn(CC(=O)NC2CCCCC2)c2ccccc12,0.33,149,i,2,-2*,7,572,219
Cc1cccn2c(=O)c(C=Nc3ccccc3)c(NCc3ccco3)nc12,-0.37,60,i,-13,-0.23,2,.,.
Clc1ccc2nc(N=Cc3ccc(Br)cc3)sc2c1,.,.,i,.,.,.,.,.
CCCSc1nc2c(c(=O)[nH]c(=O)n2C)n1CCC(C)C,.,.,i,.,.,.,.,.
COCCn1nnnc1C(c1cc2cc(C)ccc2[nH]c1=O)N1CCCCCC1 (configuration not stated),-0.65,97,i,5,0.45,4,.,.
Cc1nnc(SCCn2c(N3CCN(Cc4ccccc4)CC3)nc3c2c(=O)[nH]c(=O)n3C)s1,-1.3,103,i,1,-4.1*,-17,588,246
CCOC(=O)c1cc(-c2ccccc2)sc1N,0.47,82,.,2,0.0059,2,.,.
CC(C)(C)c1[nH]nc2c1C(c1cccnc1)C(C#N)=C(N)O2 (configuration not stated),-0.24,110,i,0,-4.1*,13,569,163*
O=C(C(Cc1ccccc1)n1cccc1)N1CCN(Cc2ccccc2)CC1 (configuration not stated),0.24,84,i,-1,-16*,4,18*,196
COc1ccc(S(=O)(=O)N2CCN(C3CCN(Cc4ccccc4)CC3)CC2)cc1,0.81,83,i,-4,-11*,11,189*,211
NC(=O)c1cc(-c2ccsc2)no1,.,.,i,.,.,.,.,.
CCN1CCN(c2ccc(NC(=O)c3ccc4c(c3)OCO4)cc2)CC1,0.068,180,i,0,-3*,-5,398*,267
CCOc1ccccc1N1Cc2cc(C)c(C)cc2C1,-0.041,74,i,-2,-1.5*,4,655,231
CCOc1ccc(NC(=O)COc2ccc(C34CC5CC(CC(C5)C3)C4)cc2)cc1,.,.,i,.,.,.,.,.
COc1ccc(C(c2nnnn2Cc2ccc(F)cc2)N2CCN(c3ccc(OC)cc3)CC2)cc1 (configuration not stated),0.8,58,i,-4,-3.8*,14,661,168
CC(C)(C)n1nnnc1C(c1cccs1)N(Cc1ccccc1)Cc1cccnc1 (configuration not stated),-0.23,45,i,-2,-4.7*,-2,377*,236
Cc1ccccc1C1CC(c2ccccc2OC(F)F)Nc2ncnn21 (configuration not stated),-0.36,94,i,0,0.64,-2,.,.
SMILES,M1 ag,HER2 expr 66K,BAP1 block,JNK3 blocker,M1 antagonist,HEK293 NFkB inh,M1 antag confirm,mGluR4 antag
CCOc1ccccc1C1C(C#N)=C(SCC(=O)OC)NC(=O)C1C(=O)OC (configuration not stated),0.11,97,i,0,-2.8*,7,559,201
O=c1c2ccccc2n(Cc2ccc(F)cc2)c(=O)n1C1CCCC1,-0.00025,95,i,10,-14*,16,576,252
CN1C(=O)N(C)C2C1NC(=O)N2C (configuration not stated),-0.57,88,i,-3,-9.2*,14,521,214
COc1ccc(C(C(=O)OCCN(C)C)c2ccccc2)cc1 (configuration not stated),0.49,95,i,9,-5.8*,24,232*,259
Cn1c2ccc(N=Cc3cccc(Cl)c3O)cc2c2nc3ccccc3nc21,.,.,i,.,.,.,.,.
O=C(Nc1cccc(Cl)c1)c1ccc(CN(c2ccccn2)S(=O)(=O)c2ccccc2)cc1,.,.,i,.,.,.,.,.
COC(=O)c1[nH]c2cc(OC)ccc2c1NC(=O)CCN1CCCCC1,0.25,75,i,0,-1.4,0,.,.
CCOc1ccccc1NC(=O)Cn1cnc2c(cnn2-c2ccc(C)c(C)c2)c1=O,0.7,90,i,-2,1.8,17,.,.
COc1ccc(C2CC(c3ccc(Br)cc3)Nc3nc(N)nn32)cc1 (configuration not stated),-1.8,93,i,6,0.88,-2,.,.
CCOC(=O)C1CCCN(C2CC(=O)N(c3ccc(C)c(C)c3)C2=O)C1 (configuration not stated),1.2,113,i,-3,0.22,10,.,.
Oc1ccc(C2Nc3cccc4cccc(c34)N2)cc1O,.,.,i,.,.,.,.,.
COc1cccc(CN2CCCN(S(=O)(=O)c3ccc(Br)cc3)CC2)c1,1.6,127,i,-8,-10*,1,301*,260
Fc1ccc(-c2nnc(-c3ccc(Cl)cc3Cl)o2)cc1,-0.31,57,i,2,1.5,-23,.,.
CCOC(=O)Cc1csc(NC(=O)c2ccc(S(=O)(=O)N3CCCCC3)cc2)n1,.,92,.,-4,.,20,.,.
O=c1c2ccccc2nnn1CSc1nnc(-c2cccc(S(=O)(=O)N3CCCCC3)c2)o1,1.7,82,i,.,-4.2*,13,366*,238
